# Source: PMC8165011 (European journal of medicinal chemistry, 2021)
# Where two headings read alike, the source gives them in different places.
# Assays:
# Assay type in all cases: cell-based
# [1] = tested on: S. aureus ATCC 33592 (Sa92); test: MIC assay
# [2] = tested on: S. aureus ATCC 25923 (Sa23), antibiotic susceptible; test: MIC assay
# [3] = tested on: S. aureus ATCC 33591 (Sa91); test: MIC assay
# [4] = tested on: S. aureus BAA-2312 (Sa12), antibiotic-resistant; test: MIC assay
# [5] = tested on: S. epidermidis ATCC 700296 (Se); test: MIC assay
# [6] = tested on: antibiotic susceptible E. faecalis ATCC 29212 (Ef12); test: MIC assay; details: for MIC Efl2: E. faecalis ATCC 29212; for MIC: Enterococcus faecalis, ATCC29212, read-out: MIC Efl2
# [7] = tested on: S. aureus ATCC 700699 (Sa99); test: MIC assay; details: for MIC Sa99: S. aureus ATCC 700699
# [8] = tested on: vancomycin-resistant E. faecium ATCC 700221 (Ef21); test: MIC assay
# [9] = tested on: Bacillus subtilis ATCC 6623 (Bs); test: MIC assay
# [10] = tested on: tested Gram-positive strains; test: MIC assay, summary over the tested Gram-positive strains; details: for antimicrobial activity (in words): tested Gram-positive strains
# Procedure, shortened: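 CLSI standard broth microdilution. Test compound started at 50 µg/ml and serially diluted 2-fold. Run in triplicate.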
# [11] = tested on: S. aureus ATCC 25923 (MSSA); test: Multistep
# [12] = tested on: S. aureus ATCC 700699 (MRSA); test: Multistep; details: within two weeks of the start
# [13] = tested on: S. aureus and E. faecalis biofilms; test: Biofilm inhibition and destruction at 4x and 8xMIC; details: 4x and 8xMIC (data not shown)
# [14] = tested on: E. faecalis clinical isolates (VRE); test: MIC against clinical isolates of E. faecalis; details: Enterococcus faecalis, VRE
# [15] = tested on: S. aureus clinical isolates (MSSA, MRSA); test: MIC against clinical isolates of S. aureus; details: Staphylococcus aureus, MRSA|MSSA
# [16] = tested on: E. faecium clinical isolates (VRE); test: MIC against clinical isolates of E. faecium; details: Enterococcus faecium, VRE
# [17] = tested on: S. aureus ATCC 700699 (MRSA) stationary phase persister cells; test: Persister cell killing assay; details: 64xMIC
compound,measurement,setting,value
4-[4-[(4-chloroanilino)methyl]-3-(p-tolyl)pyrazol-1-yl]benzoic acid [Compound 45],MIC Sa92,[1],1.56 µg/mL
same,MIC Sa23,[2],1.56 µg/mL
same,MIC Sa91,[3],1.56 µg/mL
same,MIC Sal2,[4],1.56 µg/mL
same,MIC Se,[5],3.12 µg/mL
same,MIC Efl2,[6],6.25 µg/mL
same,MIC Sa99,[7],1.56 µg/mL
same,MIC Ef21,[8],1.56 µg/mL
same,MIC Bs,[9],0.78 µg/mL
"O=C(O)c1ccc(-n2cc(CNc3cccc(Br)c3)c(-c3ccc(C(F)(F)F)cc3)n2)cc1 [Compound 46, 4-{4-[(3-bromoanilino)methyl]-3-[4-(trifluoromethyl)phenyl]-1H-pyrazol-1-yl}benzoic acid]",MIC,[10]; read-out: MIC value as low as,≥ 0.78 µg/mL
"O=C(O)c1ccc(-n2cc(CNc3cccc(OC(F)(F)F)c3)c(-c3ccc(C(F)(F)F)cc3)n2)cc1 [Compound 50, 4-[4-[[3-(trifluoromethoxy)anilino]methyl]-3-[4-(trifluoromethyl)phenyl]pyrazol-1-yl]benzoic acid]",MIC,[10]; read-out: MIC values,0.78 to 3.12 µg/mL
"O=C(O)c1ccc(-n2cc(CNc3ccc(Br)c(C(F)(F)F)c3)c(-c3ccc(C(F)(F)F)cc3)n2)cc1 [Compound 63, 4-[4-[[4-bromo-3-(trifluoromethyl)anilino]methyl]-3-[4-(trifluoromethyl)phenyl]pyrazol-1-yl]benzoic acid]",MIC,[6],1.56 µg/mL
O=C(O)c1cn(C2CC2)c2cc(N3CCNCC3)c(F)cc2c1=O [ciprofloxacin],passage at which resistance started to develop,[11],7 passage
same,fold more resistant,[11]; within two weeks of the start,16 fold
same,fold more resistant,[12],16 fold
4-[4-[(3-fluoroanilino)methyl]-3-(p-tolyl)pyrazol-1-yl]benzoic acid [Compound 42],MIC Sa92,[1],3.12 µg/mL
same,MIC Sa23,[2],3.12 µg/mL
same,MIC Sa91,[3],3.12 µg/mL
same,MIC Sal2,[4],3.12 µg/mL
same,MIC Se,[5],6.25 µg/mL
same,MIC Efl2,[6],25 µg/mL
same,MIC Sa99,[7],3.12 µg/mL
same,MIC Ef21,[8],6.25 µg/mL
same,MIC Bs,[9],1.56 µg/mL
"O=C(O)c1ccc(-n2cc(CNc3cc(Cl)c(O)c(Cl)c3)c(-c3ccc(C(F)(F)F)cc3)n2)cc1 [Compound 78, 4-[4-[(3,5-dichloro-4-hydroxy-anilino)methyl]-3-[4-(trifluoromethyl)phenyl]pyrazol-1-yl]benzoic acid]",antimicrobial activity (in words),[10],inactivity
"O=C(O)c1ccc(-n2cc(CNc3cccc(C(F)(F)F)c3)c(-c3ccc(C(F)(F)F)cc3)n2)cc1 [Compound 48, 4-[4-[[3-(trifluoromethyl)anilino]methyl]-3-[4-(trifluoromethyl)phenyl]pyrazol-1-yl]benzoic acid]",antimicrobial activity (in words),[10],potent activity
same,MIC,"[7]; Staphylococcus aureus, ATCC700699, read-out: MIC Sa99",0.39 µg/mL
"O=C(O)c1ccc(-n2cc(CNc3ccc(Br)cc3)c(-c3ccc(C(F)(F)F)cc3)n2)cc1 [Compound 47, 4-[4-[(4-bromoanilino)methyl]-3-[4-(trifluoromethyl)phenyl]pyrazol-1-yl]benzoic acid]",MIC,[10]; read-out: MIC value as low as,≥ 0.78 µg/mL
"O=C(O)c1ccc(-n2cc(CNc3ccc(C(=O)O)c(C(F)(F)F)c3)c(-c3ccc(C(F)(F)F)cc3)n2)cc1 [Compound 67, 4-[[1-(4-carboxyphenyl)-3-[4-(trifluoromethyl)phenyl]pyrazol-4-yl]methylamino]-2-(trifluoromethyl)benzoic acid]",antimicrobial activity (in words),[10],eliminated the activity
"O=C(O)c1ccc(-n2cc(CNc3ccc(N4CCOCC4)c(C(F)(F)F)c3)c(-c3ccc(C(F)(F)F)cc3)n2)cc1 [Compound 68, 4-[4-[[4-morpholino-3-(trifluoromethyl)anilino]methyl]-3-[4-(trifluoromethyl)phenyl]pyrazol-1-yl]benzoic acid]",antimicrobial activity (in words),[10],highly potent
"O=C(O)c1ccc(-n2cc(CNc3ccc(Br)c(Cl)c3F)c(-c3ccc(C(F)(F)F)cc3)n2)cc1 [Compound 75, 4-[4-[(4-bromo-3-chloro-2-fluoro-anilino)methyl]-3-[4-(trifluoromethyl)phenyl]pyrazol-1-yl]benzoic acid]",biofilm inhibition and destruction,[13],> 95%
same,MIC,[6],1.56 µg/mL
4-[4-[(4-fluoroanilino)methyl]-3-(p-tolyl)pyrazol-1-yl]benzoic acid [Compound 43],MIC Sa92,[1],12.5 µg/mL
same,MIC Sa23,[2],6.25 µg/mL
same,MIC Sa91,[3],6.25 µg/mL
same,MIC Sal2,[4],3.12 µg/mL
same,MIC Se,[5],12.5 µg/mL
same,MIC Efl2,[6],25 µg/mL
same,MIC Sa99,[7],6.25 µg/mL
same,MIC Ef21,[8],6.25 µg/mL
same,MIC Bs,[9],1.56 µg/mL
4-[4-[(3-chloroanilino)methyl]-3-(p-tolyl)pyrazol-1-yl]benzoic acid [Compound 44],MIC Sa92,[1],1.56 µg/mL
same,MIC Sa23,[2],1.56 µg/mL
same,MIC Sa91,[3],0.78 µg/mL
same,MIC Sal2,[4],1.56 µg/mL
same,MIC Se,[5],3.12 µg/mL
same,MIC Efl2,[6],12.5 µg/mL
same,MIC Sa99,[7],0.78 µg/mL
same,MIC Ef21,[8],0.78 µg/mL
same,MIC Bs,[9],0.78 µg/mL
"O=C(O)c1ccc(-n2cc(CNc3ccccc3)c(-c3ccc(C(F)(F)F)cc3)n2)cc1 [Compound 41, 4-[4-(anilinomethyl)-3-[4-(trifluoromethyl)phenyl]pyrazol-1-yl]benzoic acid]",MIC,[10]; read-out: MIC value as low as,≥ 3.12 µg/mL
"O=C(O)c1ccc(-n2cc(CNc3cc(F)c(C(F)(F)F)cc3F)c(-c3ccc(C(F)(F)F)cc3)n2)cc1 [Compound 76, 4-[4-[[2,5-difluoro-4-(trifluoromethyl)anilino]methyl]-3-[4-(trifluoromethyl)phenyl]pyrazol-1-yl]benzoic acid]",MIC,[6],3.12 µg/mL
"Cc1onc(-c2ccccc2)c1C(=O)N[C@@H]1C(=O)N2[C@@H]1SC(C)(C)[C@@H]2C(=O)O [Oxa, Oxacillin]",MIC,"[14]; E. faecalis 1088051, VRE",64 µg/mL
same,MIC,"[14]; E. faecalis 1091563, VRE",64 µg/mL
same,MIC,"[14]; E. faecalis 1091720, VRE",64 µg/mL
same,MIC,"[14]; E. faecalis 1094112, VRE",> 64 µg/mL
same,MIC,"[14]; E. faecalis 1100440, VRE",> 64 µg/mL
same,MIC,"[15]; S. aureus 1088064, MRSA",64 µg/mL
same,MIC,"[15]; S. aureus 1088610, MRSA",64 µg/mL
same,MIC,"[15]; S. aureus 1088888, MRSA",> 64 µg/mL
same,MIC,"[15]; S. aureus 1089106, MRSA",64 µg/mL
same,MIC,"[16]; E. faecium 1088168, VRE",> 64 µg/mL
same,MIC,"[16]; E. faecium 1088228, VRE",> 64 µg/mL
same,MIC,"[16]; E. faecium 1088925, VRE",> 64 µg/mL
same,MIC,"[16]; E. faecium 1089544, VRE",> 64 µg/mL
same,MIC,"[16]; E. faecium 1091282, VRE",> 64 µg/mL
"Cc1ccc(NCc2cn(-c3ccc(C(=O)O)cc3)nc2-c2ccc(C(F)(F)F)cc2)cc1Cl [Compound 58, 4-[4-[(3-chloro-4-methyl-anilino)methyl]-3-[4-(trifluoromethyl)phenyl]pyrazol-1-yl]benzoic acid]",antimicrobial activity (in words),[10],inhibited the growth of tested bacteria efficiently
"NS(=O)(=O)c1ccc(NCc2cn(-c3ccc(C(=O)O)cc3)nc2-c2ccc(C(F)(F)F)cc2)cc1 [Compound 49, 4-[4-[(4-sulfamoylanilino)methyl]-3-[4-(trifluoromethyl)phenyl]pyrazol-1-yl]benzoic acid]",antimicrobial activity (in words),[10],almost eliminated the activity
"CNC(C)C1CCC(N)C(OC2C(N)CC(N)C(OC3OCC(C)(O)C(NC)C3O)C2O)O1 (stereo not drawn) [gentamicin, reference compound]",effect on viability of MRSA persisters (in words),[17],did not affect the viability
